From ChEMBL document CHEMBL1140872, “Discovery of a potent and selective inhibitor for human carbonyl reductase 1 from propionate scanning applied to the macrolide zearalenone” (Bioorg Med Chem, 2009) come the findings set out here.

In general, Tm refers to the temperature at the midpoint of the melting transition. What is called IC50 is the concentration at which inhibition is half-maximal. Usually Ki stands for a dissociation constant, usually derived from enzyme kinetics or from competition with a known ligand.

The target of assay [1] is T1, Carbonyl reductase [NADPH] 1 (Homo sapiens) (UniProt P16152).
T1 sequence (whole entry): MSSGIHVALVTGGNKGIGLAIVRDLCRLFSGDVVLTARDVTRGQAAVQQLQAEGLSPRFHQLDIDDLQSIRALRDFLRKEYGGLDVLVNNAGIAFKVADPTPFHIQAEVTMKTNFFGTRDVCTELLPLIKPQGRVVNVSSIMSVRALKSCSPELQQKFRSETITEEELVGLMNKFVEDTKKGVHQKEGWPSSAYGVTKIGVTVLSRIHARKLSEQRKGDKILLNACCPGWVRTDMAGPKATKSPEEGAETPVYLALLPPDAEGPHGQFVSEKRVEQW
In words: Binding affinity to human recombinant carbonyl reductase 1 expressed in Escherichia coli assessed as thermal shift by differential scanning fluorimetry in presence of NADP+. The procedure, abridged:
(§1)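 Thermal-shift (DSF) binding assay with purified recombinant catalytic domains or proteins carrying an N- or C-terminal His6 tag or GST fusion. Purity was >95% by SDS/PAGE and identity was confirmed by MS. Protein was at 2 µM final in 10 mM HEPES pH 7.5 and 150 mM NaCl. Tm shift is reported, with 2 °C as the threshold for binding.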
(DSF heats the sample and reads unfolding from a dye or from intrinsic fluorescence.)

Assay [2] addresses T2, Carbonyl reductase [NADPH] 3 (Homo sapiens) (UniProt O75828).
T2 sequence (whole entry): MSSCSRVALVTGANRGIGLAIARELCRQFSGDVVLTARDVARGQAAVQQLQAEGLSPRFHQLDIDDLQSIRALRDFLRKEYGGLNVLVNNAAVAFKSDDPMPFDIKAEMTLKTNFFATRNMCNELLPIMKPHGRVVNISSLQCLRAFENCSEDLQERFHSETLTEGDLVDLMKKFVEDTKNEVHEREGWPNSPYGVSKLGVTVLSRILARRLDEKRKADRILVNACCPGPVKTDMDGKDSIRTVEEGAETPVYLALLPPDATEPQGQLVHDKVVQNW
The assay can be described thus: Binding affinity to human recombinant carbonyl reductase 3 expressed in Escherichia coli assessed as thermal shift by differential scanning fluorimetry in absence of cofactor. The method in brief:
as §1

Assay [3] has as its target T1, Carbonyl reductase [NADPH] 1 (Homo sapiens). In words: Binding affinity to human recombinant carbonyl reductase 1 expressed in Escherichia coli assessed as thermal shift by differential scanning fluorimetry in presence of NADPH. The method in brief: as §1
The target is the same in assay [4]. In words: Binding affinity to human recombinant carbonyl reductase 1 expressed in Escherichia coli assessed as thermal shift by differential scanning fluorimetry in absence of cofactor. The method in brief:
as §1

Assay [5] addresses T2, Carbonyl reductase [NADPH] 3 (Homo sapiens). In words: Binding affinity to human recombinant carbonyl reductase 3 expressed in Escherichia coli assessed as thermal shift by differential scanning fluorimetry in presence of NADPH. The method in brief: as §1
For assay [6] the target is unchanged. In words: Binding affinity to human recombinant carbonyl reductase 3 expressed in Escherichia coli assessed as thermal shift by differential scanning fluorimetry in presence of NADP+. The method in brief:
as §1

Assay [7] concerns the target T1, Carbonyl reductase [NADPH] 1 (Homo sapiens). In words: Binding affinity to human recombinant carbonyl reductase 1 expressed in Escherichia coli assessed as NADPH oxidation at 200 uM relative to isatin. The method in brief:
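Substrate test used 200 nM purified CBR1 and 200 µM NADPH, injected onto compound at 200 µM in 50 mM sodium phosphate pH 6.8 with 1 mM MgCl2. NADPH oxidation was read as the fluorescence decrease at 460 nm (excitation 355 nm). Rate came from linear regression after normalizing to the fluorescence rise on injection. Run in triplicate and expressed as % of the isatin rate.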

Assay [8] has as its target T3, Carbonyl reductase [NADPH] 1 (Homo sapiens, UniProt P16152).
T3 sequence (P16152 whole entry): T1 sequence (whole entry)
The assay can be described thus: Binding affinity to human recombinant carbonyl reductase 1 expressed in Escherichia coli assessed as NADPH oxidation using isatin as substrate. The method in brief:
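Purified recombinant CBR1 (200 nM) and NADPH were added to compound in 50 mM sodium phosphate, pH 6.8, 1 mM MgCl2. NADPH oxidation was followed as the fluorescence decrease at 460 nm (excitation 355 nm). Rates came from linear regression after normalising to the fluorescence rise at injection. Compounds were titrated at two isatin levels, with no-protein background subtracted. Sigmoidal fit gave IC50, then Ki from the isatin concentration.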

Regarding `O=c1c(O)c(-c2ccc(O)c(O)c2)oc2cc(O)cc(O)c12`, the midpoint of thermal melting (Tm) in assay [1], in assay [2], in assay [3], in assay [4], in assay [5] and in assay [6] was less than 2 °C each time.

For `O=c1cc(-c2ccccc2)oc2cc(O)cc(O)c12` [CHRYSIN], the Tm in assay [1] is 4.6 °C; in assay [2], less than 2 °C; in assay [3], less than 2 °C; in assay [4], less than 2 °C; in assay [5], less than 2 °C; in assay [6], less than 2 °C. The Activity in assay [7] came out at 16.3%. Further, the concentration for half-maximal inhibition (IC50) in assay [8] was determined as 0.67 µM. Further, the inhibition constant (Ki) in assay [8] amounted to 0.11 µM.

Regarding `O=C1C[C@@H](c2ccc(O)cc2)Oc2cc(O)cc(O)c21` [NARINGENIN], the Tm was 2.3 °C in assay [1]; less than 2 °C in assay [2]; less than 2 °C in assay [3]; less than 2 °C in assay [4]; less than 2 °C in assay [5]; less than 2 °C in assay [6]. In assay [7], the Activity came out at 4.7%. In addition, the IC50 in assay [8] was 21.5 µM. The Ki in assay [8] came out at 3.43 µM.

Consider `COc1ccc(-c2coc3cc(O)cc(O)c3c2=O)cc1` [BIOCHANIN], for which the midpoint of thermal melting (Tm) in assay [1] is 2.7 °C; in assay [2], less than 2 °C; in assay [3] it was less than 2 °C; in assay [4], less than 2 °C; in assay [5], less than 2 °C; in assay [6] it was less than 2 °C. Besides, in assay [7], the Activity was found to be 9.3%. Further, the concentration for half-maximal inhibition (IC50) in assay [8] was determined as 12.7 µM. Also, in assay [8], the Ki came out at 2.03 µM.

Turning to `Oc1cc(Cl)ccc1Oc1ccc(Cl)cc1Cl` [TRICLOSAN], the Tm in assay [1] is 3.4 °C; in assay [2], less than 2 °C; in assay [3] it was less than 2 °C; in assay [4] it was less than 2 °C; in assay [5], less than 2 °C; in assay [6], less than 2 °C. The 50% inhibitory concentration (IC50) in assay [8] was found to be 0.4 µM. Further, in assay [8], the Ki was 0.06 µM.

With `COc1cc(O)c2c(c1)oc(=O)c1c3cc(O)c(O)cc3oc21` [WEDELOLACTONE], the melting temperature (Tm) in assay [1] is 5.1 °C; in assay [2], less than 2 °C; in assay [3], less than 2 °C; in assay [4], 2 °C; in assay [5] it was less than 2 °C; in assay [6], less than 2 °C. Besides, the Activity in assay [7] worked out at 5.8%. In addition, the IC50 in assay [8] came out at 3.78 µM. The inhibition constant (Ki) in assay [8] was found to be 0.6 µM.

With `O=c1c(-c2ccc(O)cc2)coc2cc(O)cc(O)c12`, the midpoint of thermal melting (Tm) in assay [1], in assay [2], in assay [3], in assay [4], in assay [5] and in assay [6] was less than 2 °C throughout.
